# Active and inactive are the calls of the source. The calls are words filed in the database; no cut-off is given here.
# Columns and labels:
# HCT-8 [1] = assay: Cytotoxicity against human HCT8 cells at 100 uM after 72 hrs by SRB assay; type: functional; conditions: HCT-8, 72 h
# Outline: (§1)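 Single-concentration growth inhibition of HCT-8 cells: seeded at 5000/well with 24 h adherence at 37 °C in 5% CO2, then 72 h continuous drug exposure, eight replicate wells. Maximum final DMSO was 0.1%, with DMSO and MMC controls. Protein was stained with 0.4% SRB in 1% acetic acid, solubilised in 10 mM Tris and absorbance read at 540 nm.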
# HCT-8 [2] = assay: Cytotoxicity against human HCT8 cells at 10 uM after 72 hrs by SRB assay; type: functional; conditions: HCT-8, 72 h; outline: as §1
# HCT-8 [3] = assay: Cytotoxicity against human HCT8 cells after 72 hrs by SRB assay; type: functional, cell-based; conditions: HCT-8, 72 h
# Outline: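 SRB assay on HCT-8 cells seeded at 5000/well and allowed 24 h adherence at 37 °C in 5% CO2, then given 72 h continuous exposure across a 10–100 concentration range, eight wells per condition. Maximum final DMSO was 0.1%. Fixed cells were stained with 0.4% SRB in 1% acetic acid, solubilised in 10 mM Tris and read at 540 nm. IC50 is the concentration giving a 50% reduction in net protein increase versus control.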
# HCT-8 [4] = assay: Induction of ROS production in human HCT8 cells under normoxic condition by flow cytometric method relative to untreated control; type: functional, cell-based
# Outline: (§2)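 Dichlorofluorescein method. HCT-8 cells in D-MEM high glucose with 10% FCS, 1–2 × 10^6 per 25 cm² flask, adhered overnight, then given 10 µM under normoxia or hypoxia. DCFH-DA loaded 20 min at 37 °C. Cells harvested with Puck's EDTA, fluorescence read by flow cytometry with 535 nm filter. Expressed as % over DMSO-treated basal; mean ± SEM of at least three experiments.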
# HCT-8 [5] = assay: Induction of ROS production in human HCT8 cells under hypoxic condition by flow cytometric method relative to untreated control; type: functional, cell-based; outline: as §2
# HCT-8 [6] = assay: Cell cycle arrest in human HCT8 cells in normoxic condition assessed as accumulation at G0/G1 phase at 10 uM after 24 hrs by flow cytometry; type: functional
# Outline: (§3)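 HCT-8 cells in D-MEM high glucose with 10% FCS were seeded at 1–2 × 10^6 per 25 cm² flask, left to adhere overnight, then exposed to drug for 24 h under normoxia or hypoxia. Drug was washed out and cells reoxygenated for 48 h. Floating and adherent cells were pooled, fixed in 70% ice-cold ethanol and stained with PI (50 µg/ml) plus RNase A (5 U/ml) for 30 min. Phases and the sub-G1 hypodiploid fraction (DNA fragmentation) were read by flow cytometry.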
# HCT-8 [7] = assay: Cell cycle arrest in human HCT8 cells in normoxic condition assessed as accumulation at G0/G1 phase at 10 uM after 24 hrs of drug washout by flow cytometry; type: functional
# HCT-8 [8] = assay: Cell cycle arrest in human HCT8 cells in normoxic condition assessed as accumulation at G0/G1 phase at 10 uM after 48 hrs of drug washout by flow cytometry; type: functional
# Outline: (§4)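 HCT-8 cells in D-MEM high glucose with 10% FCS, plated at 1–2 × 10^6 per 25 cm² flask and left to adhere overnight. Exposed to 10 µM for 24 h, normoxia or hypoxia (0.1% O₂, 95% N₂/5% CO₂), then washed out and reoxygenated 48 h. Floating plus EDTA-harvested cells fixed in 70% ethanol, stained with PI (50 µg/ml) plus RNase A, phase fractions read by flow cytometry.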
# HCT-8 [9] = assay: Cell cycle arrest in human HCT8 cells in normoxic condition assessed as accumulation at S phase at 10 uM after 24 hrs by flow cytometry; type: functional; outline: as §3
# HCT-8 [10] = assay: Cell cycle arrest in human HCT8 cells in normoxic condition assessed as accumulation at S phase at 10 uM after 48 hrs of drug washout by flow cytometry; type: functional; outline: as §4
# HCT-8 [11] = assay: Cell cycle arrest in human HCT8 cells in normoxic condition assessed as accumulation at G2/M phase at 10 uM after 24 hrs by flow cytometry; type: functional; outline: as §3
# HCT-8 [12] = assay: Cell cycle arrest in human HCT8 cells in normoxic condition assessed as accumulation at G2/M phase at 10 uM after 24 hrs of drug washout by flow cytometry; type: functional; outline: as §3
# HCT-8 [13] = assay: Cell cycle arrest in human HCT8 cells in normoxic condition assessed as accumulation at G2/M phase at 10 uM after 48 hrs of drug washout by flow cytometry; type: functional; outline: as §4
# HCT-8 [14] = assay: Effect on cell cycle arrest in human HCT8 cells in normoxic condition assessed as DNA fragmentation at 10 uM after 24 hrs by flow cytometry; type: functional; outline: as §3
# HCT-8 [15] = assay: Effect on cell cycle arrest in human HCT8 cells in normoxic condition assessed as DNA fragmentation at 10 uM after 48 hrs of drug washout by flow cytometry; type: functional; outline: as §3
# HCT-8 [16] = assay: Cell cycle arrest in human HCT8 cells in hypoxic condition assessed as accumulation at G0/G1 phase at 10 uM after 24 hrs by flow cytometry; type: functional; outline: as §3
# HCT-8 [17] = assay: Cell cycle arrest in human HCT8 cells in hypoxic condition assessed as accumulation at G0/G1 phase at 10 uM after 24 hrs of drug washout by flow cytometry; type: functional; outline: as §3
# HCT-8 [18] = assay: Cell cycle arrest in human HCT8 cells in hypoxic condition assessed as accumulation at G0/G1 phase at 10 uM after 48 hrs of drug washout by flow cytometry; type: functional; outline: as §4
# HCT-8 [19] = assay: Cell cycle arrest in human HCT8 cells in hypoxic condition assessed as accumulation at S phase at 10 uM after 24 hrs by flow cytometry; type: functional; outline: as §3
# HCT-8 [20] = assay: Cell cycle arrest in human HCT8 cells in hypoxic condition assessed as accumulation at S phase at 10 uM after 48 hrs of drug washout by flow cytometry; type: functional; outline: as §4
# HCT-8 [21] = assay: Cell cycle arrest in human HCT8 cells in hypoxic condition assessed as accumulation at G2/M phase at 10 uM after 24 hrs by flow cytometry; type: functional; outline: as §3
# HCT-8 [22] = assay: Cell cycle arrest in human HCT8 cells in hypoxic condition assessed as accumulation at G2/M phase at 10 uM after 24 hrs of drug washout by flow cytometry; type: functional; outline: as §3
# HCT-8 [23] = assay: Cell cycle arrest in human HCT8 cells in hypoxic condition assessed as accumulation at G2/M phase at 10 uM after 48 hrs of drug washout by flow cytometry; type: functional; outline: as §4
# HCT-8 [24] = assay: Effect on cell cycle arrest in human HCT8 cells in hypoxic condition assessed as DNA fragmentation at 10 uM after 24 hrs by flow cytometry; type: functional; outline: as §3
# HCT-8 [25] = assay: Effect on cell cycle arrest in human HCT8 cells in hypoxic condition assessed as DNA fragmentation at 10 uM after 48 hrs of drug washout by flow cytometry; type: functional; outline: as §3
structure (smiles),measurement,setting,value
NC(=O)c1cnn(-c2ccncc2[N+](=O)[O-])c1N,inhibition at 100 µM,HCT-8 [1],22.4%
same,inhibition at 10 µM,HCT-8 [2],9.72%
CCOC(=O)c1cnn2c1n[n+]([O-])c1cnccc12,inhibition at 100 µM,HCT-8 [1],97.4%
same,inhibition at 10 µM,HCT-8 [2],12.7%
same,IC50,HCT-8 [3],23.8 µM
same,IC90,HCT-8 [3],49.1 µM
CN1CCN(c2ccc3c(c2)n2nccc2n[n+]3[O-])CC1,inhibition at 100 µM,HCT-8 [1],32.4%
same,inhibition at 10 µM,HCT-8 [2],3.19%
[O-][n+]1nc2ccnn2c2cc(O)ccc21,inhibition at 100 µM,HCT-8 [1],19.7%
same,inhibition at 10 µM,HCT-8 [2],-4.21%
CN(C)CCOc1ccc2c(c1)n1nccc1n[n+]2[O-],inhibition at 100 µM,HCT-8 [1],42.3%
same,inhibition at 10 µM,HCT-8 [2],-2.36%
CCOC(=O)c1cn[nH]c1/N=[N+](/[O-])c1cc([N+](=O)[O-])ccc1O,inhibition at 100 µM,HCT-8 [1],60.4%
same,inhibition at 10 µM,HCT-8 [2],11.7%
same,IC50,HCT-8 [3],65.2 µM
same,IC90,HCT-8 [3],> 100 µM
COc1ccc(-c2ccc3c(c2)n2nccc2n[n+]3[O-])cc1,inhibition at 100 µM,HCT-8 [1],21.6%
same,inhibition at 10 µM,HCT-8 [2],11%
[O-][n+]1nc2ccnn2c2cc(-c3ccccc3)ccc21,inhibition at 100 µM,HCT-8 [1],35.5%
same,inhibition at 10 µM,HCT-8 [2],13.2%
CN1CCN(c2ccc3c(c2)n2ncc([N+](=O)[O-])c2n[n+]3[O-])CC1,inhibition at 100 µM,HCT-8 [1],93.2%
same,Activity,HCT-8 [4],Active
same,Activity,HCT-8 [5],Active
same,inhibition at 10 µM,HCT-8 [2],25.1%
same,IC50,HCT-8 [3],62.5 µM
same,IC90,HCT-8 [3],> 100 µM
same,Activity,HCT-8 [6],40.3%
same,Activity,HCT-8 [7],48%
same,Activity,HCT-8 [8],39.8%
same,Activity,HCT-8 [9],36.9%
same,Activity,HCT-8 [10],35.3%
same,Activity,HCT-8 [11],22.8%
same,Activity,HCT-8 [12],13%
same,Activity,HCT-8 [13],24.9%
same,Activity,HCT-8 [14],39%
same,Activity,HCT-8 [15],27%
same,Activity,HCT-8 [16],34.6%
same,Activity,HCT-8 [17],36.8%
same,Activity,HCT-8 [18],47%
same,Activity,HCT-8 [19],40.7%
same,Activity,HCT-8 [20],40.4%
same,Activity,HCT-8 [21],24.7%
same,Activity,HCT-8 [22],20.2%
same,Activity,HCT-8 [23],12.6%
same,Activity,HCT-8 [24],46.3%
same,Activity,HCT-8 [25],60%
O=C(O)c1cnn2c1n[n+]([O-])c1cnccc12,inhibition at 100 µM,HCT-8 [1],11.4%
same,inhibition at 10 µM,HCT-8 [2],13.2%
CCCCCOc1ccc2c(c1)n1nccc1n[n+]2[O-],inhibition at 100 µM,HCT-8 [1],38%
same,inhibition at 10 µM,HCT-8 [2],-6.17%
CCOC(=O)c1cnn(-c2ccncc2[N+](=O)[O-])c1N,inhibition at 100 µM,HCT-8 [1],69.7%
same,inhibition at 10 µM,HCT-8 [2],24.4%
same,IC50,HCT-8 [3],58.2 µM
same,IC90,HCT-8 [3],> 100 µM
CO[C@@]12[C@H](COC(N)=O)C3=C(C(=O)C(C)=C(N)C3=O)N1C[C@@H]1N[C@@H]12 [MITOMYCIN],IC50,HCT-8 [3],0.083 µM
same,IC90,HCT-8 [3],5.7 µM
same,Activity,HCT-8 [6],40.3%
same,Activity,HCT-8 [7],28.2%
same,Activity,HCT-8 [9],36.9%
same,Activity,HCT-8 [11],22.8%
same,Activity,HCT-8 [12],19.2%
same,Activity,HCT-8 [14],71.2%
same,Activity,HCT-8 [15],44%
same,Activity,HCT-8 [16],36.3%
same,Activity,HCT-8 [17],43.2%
same,Activity,HCT-8 [19],49.1%
same,Activity,HCT-8 [21],14.6%
same,Activity,HCT-8 [22],14.1%
same,Activity,HCT-8 [24],42.8%
same,Activity,HCT-8 [25],99%
CN1CCN(c2ccc3c(c2)n2ncc(-c4ccccc4)c2n[n+]3[O-])CC1,inhibition at 100 µM,HCT-8 [1],69.6%
same,inhibition at 10 µM,HCT-8 [2],53%
same,IC50,HCT-8 [3],10 µM
same,IC90,HCT-8 [3],> 100 µM
[O-][n+]1nc2ccnn2c2cc(N3CCOCC3)ccc21,inhibition at 100 µM,HCT-8 [1],25.8%
same,inhibition at 10 µM,HCT-8 [2],3.27%
[O-][n+]1nc2ccnn2c2cc(-c3cccs3)ccc21,inhibition at 100 µM,HCT-8 [1],48.5%
same,inhibition at 10 µM,HCT-8 [2],10.9%
CCOC(=O)c1cn[nH]c1/N=[N+](/[O-])c1cnccc1O,inhibition at 100 µM,HCT-8 [1],31.5%
same,inhibition at 10 µM,HCT-8 [2],3.87%
CN1CCN(c2ccc3nnc4c([N+](=O)[O-])cnn4c3c2[N+](=O)[O-])CC1,inhibition at 100 µM,HCT-8 [1],98.7%
same,Activity,HCT-8 [4],Active
same,Activity,HCT-8 [5],Active
same,inhibition at 10 µM,HCT-8 [2],73.8%
same,IC50,HCT-8 [3],5.98 µM
same,IC90,HCT-8 [3],18.5 µM
same,Activity,HCT-8 [6],40.5%
same,Activity,HCT-8 [7],48.6%
same,Activity,HCT-8 [8],35.1%
same,Activity,HCT-8 [9],37.3%
same,Activity,HCT-8 [10],35.1%
same,Activity,HCT-8 [11],22.2%
same,Activity,HCT-8 [12],13.4%
same,Activity,HCT-8 [13],35.1%
same,Activity,HCT-8 [14],42%
same,Activity,HCT-8 [15],59%
same,Activity,HCT-8 [16],43.8%
same,Activity,HCT-8 [17],51.2%
same,Activity,HCT-8 [18],31.1%
same,Activity,HCT-8 [19],40.5%
same,Activity,HCT-8 [20],45.9%
same,Activity,HCT-8 [21],15.6%
same,Activity,HCT-8 [22],10.6%
same,Activity,HCT-8 [23],23%
same,Activity,HCT-8 [24],42.8%
same,Activity,HCT-8 [25],21%

# Source: ChEMBL document CHEMBL1142526, “Synthesis of new pyrazolo[5,1-c][1,2,4] benzotriazines, pyrazolo[5,1-c]pyrido[4,3-e][1,2,4] triazines and their open analogues as cytotoxic agents in normoxic and hypoxic conditions” (Bioorg Med Chem, 2008)
